Measured values reported in ChEMBL document CHEMBL1126566, “Studies on analogues of classical antifolates bearing the naphthoyl group in place of benzoyl in the side chain” (J Med Chem, 1993).
pIC50, pKi: −log10 of the molar value.

How the values were obtained:
L1210 [1] = experiment: Tested for transport into L1210 cells measured as cell influx; assay type: functional, cell-based, Mus musculus
Dihydrofolate reductase [2] = biological target: T1, Dihydrofolate reductase (Mus musculus, UniProt P00375); experiment: Inhibitory activity of Dihydrofolate reductase in L1210 cells; assay type: cell-based
T1 sequence (P00375 whole entry): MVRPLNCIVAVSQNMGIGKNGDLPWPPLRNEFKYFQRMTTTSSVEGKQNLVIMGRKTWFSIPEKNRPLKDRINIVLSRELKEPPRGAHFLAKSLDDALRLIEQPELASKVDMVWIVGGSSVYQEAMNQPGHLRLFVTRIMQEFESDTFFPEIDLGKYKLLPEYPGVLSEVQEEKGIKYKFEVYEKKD

L1210 [3] = experiment: Tested for the ability to inhibit growth in vitro against L1210; assay type: functional, cell-based; conditions: Mus musculus
CCRF S-180 = experiment: Tested for the ability to inhibit growth in vitro against S180; assay type: functional, cell-based; conditions: Mus musculus
CCRF-CEM = experiment: Percent inhibition of Folyl-polyglutamate synthase from CCRF-CEM cells; assay type: cell-based; set-up: concentration or dose not given beside the values; conditions: Homo sapiens, dose or concentration not given here
In short: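 FPGS was partially purified from CCRF-CEM cells by (NH₄)₂SO₄ fractionation and gel sieving, with no detectable γ-glutamyl hydrolase. Product was separated on DEAE-cellulose. Percent inhibition is reported.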

Dihydrofolate reductase [4] = biological target: T2, Dihydrofolate reductase (Pneumocystis carinii, UniProt P16184); experiment: Tested for inhibition against Dihydrofolate reductase from Pneumocystis carinii
T2 sequence (P16184 whole entry): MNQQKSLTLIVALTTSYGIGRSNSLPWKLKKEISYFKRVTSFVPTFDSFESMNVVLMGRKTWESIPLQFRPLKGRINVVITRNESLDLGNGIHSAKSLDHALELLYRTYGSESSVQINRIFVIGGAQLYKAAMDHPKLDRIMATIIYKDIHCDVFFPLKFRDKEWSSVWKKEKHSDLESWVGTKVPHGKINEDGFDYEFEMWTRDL

[5] = Activity relative to saturating aminopterine at 100 uM against CCRF-CEM Folyl-polyglutamate synthetase; assay type: ADME; conditions: human
In short: (§1)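 FPGS from CCRF-CEM cells: freeze-thawed lysates fractionated by (NH₄)₂SO₄ (0–40% saturation pellet) and gel sieving, stored at –90 °C in 20% glycerol, free of detectable γ-glutamyl hydrolase. Product was separated on DEAE-cellulose minicolumns. Run in duplicate or triplicate, and each experiment was repeated at least once.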

HL-60 = experiment: Tested for the ability to inhibit growth in vitro against HL60; assay type: functional, cell-based; conditions: Homo sapiens
[6] = biological target: T3, Folylpolyglutamate synthase, mitochondrial (Mus musculus) (UniProt P48760); experiment: Specific activity of L1210 Folyl-polyglutamate synthase
T3 sequence (whole entry): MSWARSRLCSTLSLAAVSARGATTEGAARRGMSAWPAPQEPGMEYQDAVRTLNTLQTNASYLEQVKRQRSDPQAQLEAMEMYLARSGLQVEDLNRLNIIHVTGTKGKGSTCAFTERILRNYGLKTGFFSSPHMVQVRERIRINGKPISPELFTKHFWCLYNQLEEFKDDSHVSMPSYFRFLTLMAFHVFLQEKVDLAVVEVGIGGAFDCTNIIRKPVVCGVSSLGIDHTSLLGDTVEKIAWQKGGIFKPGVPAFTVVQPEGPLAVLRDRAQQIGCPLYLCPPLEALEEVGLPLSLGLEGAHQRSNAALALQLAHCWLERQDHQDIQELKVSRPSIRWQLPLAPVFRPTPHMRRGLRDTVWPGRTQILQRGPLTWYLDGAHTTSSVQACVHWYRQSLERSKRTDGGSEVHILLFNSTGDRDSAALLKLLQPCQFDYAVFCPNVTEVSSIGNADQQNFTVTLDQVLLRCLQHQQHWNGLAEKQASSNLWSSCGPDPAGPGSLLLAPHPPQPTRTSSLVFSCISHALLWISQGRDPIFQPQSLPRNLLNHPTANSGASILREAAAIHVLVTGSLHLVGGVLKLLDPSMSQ
In short: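 FPGS from L1210 cells was assayed by [³H]glutamate ligation, like the human enzyme assay. Each folate substrate was at 100 μM, and only specific activity was measured.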

[7] = test system: Folyl-polyglutamate synthase; experiment: Michaelis-Menten constant was determined against CCRF-CEM Folyl-polyglutamate synthase; assay type: ADME; conditions: human, folylpolyglutamate synthase from CCRF-CEM cells; in short: as §1

Structure (SMILES)	pKi (L1210 [1])	pKi (Dihydrofolate reductase [2])	pIC50 (L1210 [3])	pIC50 (CCRF S-180)	inhibition (CCRF-CEM)	pIC50 (Dihydrofolate reductase [4])	Relative Vmax [5]	pIC50 (HL-60)	Specific activity (pM hr-1 (mg of protein)-1) [6]	Km [7]
Nc1nc(N)c2cc(CNc3ccc(C(=O)NC(CCC(=O)O)C(=O)O)c4ccccc34)cnc2n1 (stereo unspecified)	5.82	11.44	8.38	8.41	21%	12.28	0.01	8.85		
Nc1nc(N)c2cc(CNc3ccc(C(=O)NC(CCC(=O)O)C(=O)O)c4c3CCCC4)cnc2n1 (stereo unspecified)	6.22	10.88	7.80	7.48	16%		0.01	7.77		
Nc1nc(N)c2nc(CNc3ccc(C(=O)NC(CCC(=O)O)C(=O)O)c4ccccc34)cnc2n1 (stereo unspecified)	6.04	11.34	8.22	8.23	12%		0.03	8.34	0.41	
Nc1nc(N)c2cc(CNc3ccc(C(=O)NC(CCC(=O)O)C(=O)O)c4ccccc34)ccc2n1 (stereo unspecified)	6.05	11.28	8.21	8.41				9.19		
Nc1nc(N)c2nc(CNc3ccc(C(=O)N[C@@H](CCC(=O)O)C(=O)O)cc3)cnc2n1 [AMINOPTERIN]							1		1.91	4.1 µM
CN(Cc1cnc2nc(N)nc(N)c2c1)c1ccc(C(=O)NC(CCC(=O)O)C(=O)O)c2ccccc12 (stereo unspecified)	6.11		8.64	8.72	23%			8.82		
